# Source: ChEMBL document CHEMBL3779798, “Novel seleno- and thio-urea derivatives with potent in vitro activities against several cancer cell lines” (Eur J Med Chem, 2016)
# Tests used:
# Assay type in all cases: functional, cell-based
# [1] = Anticancer activity against human BxPC3 cells assessed as inhibition of cell growth after 48 hrs by MTT assay; settings: BXPC-3, 48 h
# Summary of the method: (§1)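 MTT assay at 3,000 cells/well. Cells treated with DMSO or seven concentrations from 0.5 to 50 µM for 24, 48 or 72 h. MTT added 3 h before the end point; formazan dissolved in DMSO and read at 570 and 630 nm. IC50 is the concentration giving 50% growth inhibition. Media: PANC-1, BxPC3 and 1205Lu in DMEM; DU145 and A549 in RPMI 1640; HT29, HCT116 and RKO in McCoy's 5A, all with 10% FBS and pen/strep, at 37 °C and 5% CO2.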
# [2] = Anticancer activity against human DU145 cells assessed as inhibition of cell growth after 48 hrs by MTT assay; settings: DU-145, 48 h; summary of the method: as §1
# [3] = Anticancer activity against human HCT116 cells assessed as inhibition of cell growth after 72 hrs by MTT assay; settings: HCT-116, 72 h; summary of the method: as §1
# A549 [4] = assay: Anticancer activity against human A549 cells assessed as inhibition of cell growth after 48 hrs by MTT assay; settings: A549, 48 h; summary of the method: as §1
# [5] = Anticancer activity against human PANC1 cells assessed as inhibition of cell growth after 24 hrs by MTT assay; settings: PANC-1, 24 h; summary of the method: as §1
# [6] = Anticancer activity against human 1205 Lu cells assessed as inhibition of cell growth after 24 hrs by MTT assay; summary of the method: as §1
# [7] = Anticancer activity against human PANC1 cells assessed as inhibition of cell growth after 48 hrs by MTT assay; settings: PANC-1, 48 h; summary of the method: as §1
# [8] = Anticancer activity against human 1205 Lu cells assessed as inhibition of cell growth after 48 hrs by MTT assay; summary of the method: as §1
# [9] = Anticancer activity against human DU145 cells assessed as inhibition of cell growth after 72 hrs by MTT assay; settings: DU-145, 72 h; summary of the method: as §1
# [10] = Anticancer activity against human DU145 cells assessed as inhibition of cell growth after 24 hrs by MTT assay; settings: DU-145, 24 h; summary of the method: as §1
# [11] = Anticancer activity against human BxPC3 cells assessed as inhibition of cell growth after 72 hrs by MTT assay; settings: BXPC-3, 72 h; summary of the method: as §1
# [12] = Anticancer activity against human HCT116 cells assessed as inhibition of cell growth after 48 hrs by MTT assay; settings: HCT-116, 48 h; summary of the method: as §1
# [13] = Anticancer activity against human PANC1 cells assessed as inhibition of cell growth after 72 hrs by MTT assay; settings: PANC-1, 72 h; summary of the method: as §1
# A549 [14] = assay: Anticancer activity against human A549 cells assessed as inhibition of cell growth after 72 hrs by MTT assay; settings: A549, 72 h; summary of the method: as §1
# [15] = Anticancer activity against human 1205 Lu cells assessed as inhibition of cell growth after 72 hrs by MTT assay; summary of the method: as §1
# [16] = Anticancer activity against human BxPC3 cells assessed as inhibition of cell growth after 24 hrs by MTT assay; settings: BXPC-3, 24 h; summary of the method: as §1
# [17] = Anticancer activity against human HCT116 cells assessed as inhibition of cell growth after 24 hrs by MTT assay; settings: HCT-116, 24 h; summary of the method: as §1
# A549 [18] = assay: Anticancer activity against human A549 cells assessed as inhibition of cell growth after 24 hrs by MTT assay; settings: A549, 24 h; summary of the method: as §1
SMILES,IC50 [1] [µM],IC50 [2] [µM],IC50 [3] [µM],IC50 (A549 [4]) [µM],IC50 [5] [µM],IC50 [6] [µM],IC50 [7] [µM],IC50 [8] [µM],IC50 [9] [µM],IC50 [10] [µM],IC50 [11] [µM],IC50 [12] [µM],IC50 [13] [µM],IC50 (A549 [14]) [µM],IC50 [15] [µM],IC50 [16] [µM],IC50 [17] [µM],IC50 (A549 [18]) [µM]
N=C(N)SCc1ccc(-n2cccc2)cc1,> 50,> 50,31.5,> 50,> 50,> 50,> 50,> 50,31.7,> 50,24.6,> 50,40.6,> 50,> 50,> 50,> 50,> 50
N=C(N)[Se]Cc1cc2c(cc1Br)OCO2,> 50,> 50,23.9,> 50,> 50,> 50,24.7,> 50,> 50,> 50,36.9,31.8,16.5,36.3,21.8,> 50,> 50,> 50
N=C(N)SCc1c2ccccc2nc2ccccc12,> 50,> 50,45.1,> 50,> 50,> 50,> 50,> 50,> 50,> 50,46.3,> 50,> 50,> 50,> 50,> 50,> 50,> 50
COc1cc2oc(=O)cc(C[Se]C(=N)N)c2cc1OC,> 50,8.4,6.6,5.2,20.6,21,19.4,4.4,6.8,11.4,6.6,8.9,10,4.5,1.9,> 50,26.7,15.7
N=C(N)[Se]Cc1ccc(-n2cccc2)cc1,14.7,> 50,> 50,16.3,> 50,> 50,> 50,> 50,> 50,> 50,8.3,> 50,> 50,12.8,> 50,> 50,> 50,25.3
N=C(N)SCN1C(=O)c2ccccc2C1=O,> 50,> 50,> 50,> 50,> 50,> 50,> 50,> 50,> 50,> 50,> 50,> 50,> 50,> 50,> 50,> 50,> 50,> 50
N=C(N)[Se]CN1C(=O)c2ccccc2C1=O,19.1,14,15.6,7.8,23.5,19,15.3,13.2,6.9,18.8,18.8,17.9,12.6,5.5,9.3,19.8,29.2,11.2
N=C(N)[Se]Cc1ccc2c(c1)C(=O)c1ccccc1C2=O,> 50,6.2,5.9,2.2,> 50,17.4,> 50,14.5,8.2,21.4,> 50,12.6,31.4,1.9,11.3,> 50,> 50,8.9
N=C(N)SCc1nc2ccccc2nc1CSC(=N)N,> 50,> 50,> 50,> 50,> 50,> 50,> 50,> 50,> 50,> 50,> 50,> 50,> 50,> 50,> 50,> 50,> 50,> 50
COc1cc2oc(=O)cc(CSC(=N)N)c2cc1OC,> 50,> 50,> 50,> 50,> 50,> 50,> 50,> 50,> 50,> 50,> 50,> 50,> 50,> 50,37.4,> 50,> 50,> 50
Cc1noc(C)c1C[Se]C(=N)N,6.8,22,4.6,2.8,> 50,> 50,37.4,> 50,7.4,> 50,2.4,45,13.6,1.2,3.4,> 50,> 50,> 50
Cc1noc(C)c1CSC(=N)N,> 50,> 50,> 50,> 50,> 50,> 50,> 50,> 50,> 50,> 50,47.2,> 50,> 50,> 50,> 50,> 50,> 50,> 50
N=C(N)[Se]Cc1c2ccccc2nc2ccccc12,10.5,14.9,14.4,14.9,12.1,13,11.6,16.7,12.9,31.8,8.2,16.7,9.8,6.2,11.6,20.4,31.8,34.4
N=C(N)SCc1ccc2ccccc2n1,37.3,> 50,22.9,> 50,> 50,> 50,> 50,> 50,31.6,> 50,25.7,28.5,> 50,> 50,39.2,> 50,> 50,> 50
N=C(N)[Se]Cc1ccc2ccccc2n1,17,11.6,10.6,15.1,18,14.4,15.9,9.9,7.3,19.6,7.8,19.6,9.6,8.1,7.1,36.6,29.7,39.6
N=C(N)[Se]Cc1ccc([N+](=O)[O-])o1,39.4,> 50,3.8,10.2,> 50,19.1,15.6,15.7,15.6,> 50,15.6,3.7,13.6,9,13,42.9,14.6,22.9
N=C(N)SCc1ccc([N+](=O)[O-])o1,> 50,> 50,7,> 50,> 50,> 50,> 50,> 50,> 50,> 50,> 50,30.8,> 50,> 50,> 50,> 50,> 50,> 50
